System: MS2 coat protein
Assay: apparent Kd, MS2 coat protein; higher = weaker binding; RNA-MaP array; tryptophan 2.4 mM where present
Procedure, shortened: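 Designs on Illumina sequencing-chip clusters, transcribed by stalled E. coli RNA polymerase, were exposed to SNAP-549-labelled MS2 coat protein in doubling steps from 0.7 or 1.5 nM up to 3 µM, without and then with constant ligand. The buffer held 100 mM Tris-HCl pH 7.5, 80 mM KCl, 4 mM MgCl2, BSA, DTT, yeast tRNA and Tween-20. Apparent Kd values are medians of filtered per-cluster binding-curve fits to green signal normalised to red-channel RNA signal and control-cluster median Fmax.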

[1] = designed as: OFF switch for tryptophan, no ligand
[2] = ligand present: tryptophan, designed as: OFF switch for tryptophan
[3] = designed as: ON switch for tryptophan, no ligand
[4] = ligand present: tryptophan, designed as: ON switch for tryptophan

Row | Sequence | apparent Kd [1] | apparent Kd [2] | apparent Kd [3] | apparent Kd [4]
1 | AUAAAUAAUAAAUAAGAUAAAAUGGGUGAACGAGGACCGGUACGGCCGCCACUCGGACAUGAGGAUCACCCAUGUCCAUGUGAAA | 0.0202 µM | 0.0276 µM |  | 
2 | AUCUUUGACGAUCUGGGAAAACCAGAUCGGCGAGGACCGGUACGGCCGCCACUCGUGUAUAAUAUACAUGAGGAUCACCCAUGUA |  |  | 0.0404 µM | 0.0296 µM
3 | GUUAUAUGAAAACAUAUAACAGUGGGUGAACGAGGACCGGUACGGCCGCCACUCGGACAUGAGGAUCACCCAUGUCCAUGUGAAA | 0.0158 µM | 0.0414 µM |  | 
4 | CACGAAAGAUCGGCCGCCACUAACCUGUGUGUACUAGCACAUGAGGAUCACCCAUGUUCUUGCGUUAGGACCGGGAUUGAGCGUG | 0.023 µM | 0.0217 µM |  | 
5 | CGUAGUAUCAGACAUGAGGAUCACCCAUGUCGAGGACCGGUACGGCCGCCACUCGGCAGUUUGCGUCCUCAGGUACUCCAGGUAA | 0.0159 µM | 0.0187 µM |  | 
6 | AAACUUCGCAUAGGAAAACUAUGUGAAGAUCGAGGACCGGUACGGCCGCCACUCGUCCUCAACAUGAGGAUCACCCAUGUAAUAA | 0.0211 µM | 0.03 µM |  | 
7 | CGAUAUAAGACGGCCGCCACUAUUAAGUAACAAAAUAAACAUGAGGAUCACCCAUGUACAUGGGAUAGGACCGGGUCCAAUAACG |  |  | 0.163 µM | 0.0769 µM
8 | GUGAGCGCCGAACAUCGCUGGUCCUCUAUCCGAGGACCGGUACGGCCGCCACUCGACAUGAGGAUCACCCAUGUUGGCACUGGCG | 0.00937 µM | 0.0106 µM |  | 
9 | AUACAUGAGGAUCACCCAUGUCCUCGUGAUCGAGGACCGGUACGGCCGCCACUCGGUCCUCGCGAGGAGGAGUCAAAGACUCCUA |  |  | 0.178 µM | 0.128 µM
10 | GGCUAGGUCUCGGCCGCCACUGCUACAUGAGGAUCACCCAUGUACCUGGGCGGUCGCUCCCUCGGCAGGACCGGGAGACAUUCGU | 0.00997 µM | 0.023 µM |  | 
11 | UAUAUAUACUCGGCCGCCACUGAGAGAGUCAUGUAAACAUGAGGAUCACCCAUGUAAUAUAUAUACAGGACCGGGAGUAUAUGAA | 0.0154 µM | 0.0136 µM |  | 
12 | GAGGAAACUCACAUGAGGAUCACCCAUGUACGAGGACCGGUACGGCCGCCACUCGAAACCAUGGGCGGUAGUACGUGGAAGCUUG | 0.0218 µM | 0.0959 µM |  | 
13 | AAUACAGUGUCGGCCGCCACUGAAACAUGACAUGAGACAUGAGGAUCACCCAUGUACAUAAUAAACAGGACCGGGACCCAUGUAU |  |  | 0.0379 µM | 0.0155 µM
14 | AGACUGUAAAGUCUACCGGUCAACAAUAAUCGAGGACCGGUACGGCCGCCACUCGAUGUGAUAUACACAUGAGGAUCACCCAUGU |  |  | 0.0162 µM | 0.0155 µM
15 | UCUGUUUGCUUUGUUUGUUUCUUCUUUGAGCGAGGACCGGUACGGCCGCCACUCGGGUUACAUGAGGAUCACCCAUGUGGUUUCU |  |  | 0.0989 µM | 0.0578 µM
16 | AGAGCAUUGACGGCCGCCACUUAUGUCACAUGAGGAUCACCCAUGUGAUGGGUGAUAGCCCGGUUGAGGACCGGGUCAAUGCUCA |  |  | 0.0127 µM | 0.0179 µM
17 | GGGAGAUAGGCGGCCGCCACUGAUUUUCAUAUAUAUAUAACAUGAGGAUCACCCAUGUAGAUAUACAGGACCGGGCCUAUUUUUU |  |  | 0.0175 µM | 0.0162 µM
18 | GUCCUCAUGACGGCCGCCACUACACAUGAGGAUCACCCAUGUAAUGAUCCCUUAAAUGAUAAUAGUAGGACCGGGUCACUGUAAG |  |  | 0.457 µM | 0.699 µM
19 | AGAUUCGACACGGCCGCCACUCGUGACAGAUUUCGCAGUGGUCAACAUGAGGAUCACCCAUGUCUGAGGACCGGGUGUUGAGUCU | 0.0335 µM | 0.474 µM |  | 
20 | AUCAUAAUAGCCUCGUGUAAUUAAAUGGAACGAGGACCGGUACGGCCGCCACUCGAUAUAAACAUGAGGAUCACCCAUGUAAGCA | 0.0655 µM | 0.0583 µM |  | 
21 | AAUAAGAUCCUCAUGUGAGUCGUACCAUAACGAGGACCGGUACGGCCGCCACUCGAACAUGAGGAUCACCCAUGUAGGUACGACA |  |  | 0.118 µM | 0.176 µM
22 | GGAUAGGACACGGCCGCCACUACCUAGGAUACUAGAAACAUUUCCUCACAUGAGGAUCACCCAUGUAGGACCGGGUGUCCUAUCG | 0.273 µM | 0.115 µM |  | 
23 | AUAAUAAUGUCGGCCGCCACUAUAAACAUGAGGAACAUGAGGAUCACCCAUGUAUGAGGAUCACCUAGGACCGGGACUAAUAUUA | 0.0476 µM | 0.0433 µM |  | 
24 | GAGAGAGGAGUGCGGCGUGUUCCGCUCCGUCGAGGACCGGUACGGCCGCCACUCGACAUGAGGAUCACCCAUGUCCUCUCUCGCG | 0.0313 µM | 0.0138 µM |  | 
25 | AAUAAUAGGUGAUCUUGAGUCGUACCGUAACGAGGACCGGUACGGCCGCCACUCGAACAUGAGGAUCACCCAUGUAUGUAUGAUA |  |  | 0.09 µM | 0.117 µM
26 | ACACAAUACAUGAGGAUCACCCAUGUAAAACGAGGACCGGUACGGCCGCCACUCGAAUACAGGAAACCUCGGAAUAUUAAGUGAA | 0.0518 µM | 0.038 µM |  | 

From the EternaBench riboswitch data
